Converted amounts (≈) assume the structure as drawn.
What was measured:
[1] = test system: Mycobacterium tuberculosis; test: Antimycobacterial activity against isoniazid-resistant Mycobacterium tuberculosis after 3 to 28 days by twofold dilution method; assay type: functional
How it was run: (§1)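 Twofold agar dilution in Middlebrook 7H11 with 10% OADC; plates held at 37 °C for 3 or 28 days. MIC is the lowest concentration giving complete inhibition of visible mycobacterial growth. Rifampin, streptomycin and BM521 served as references.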

[2] = test system: Mycobacterium tuberculosis; test: Antimycobacterial activity against rifampin-resistant Mycobacterium tuberculosis after 3 to 28 days by twofold dilution method; assay type: functional; how it was run: as §1

Structure (SMILES) | MIC [1] [µg/mL] | MIC [2] [µg/mL]
CSc1ccc(-c2cc(CN3CCSCC3)c(C)n2-c2ccc(F)cc2)cc1 | > 16 | 0.25 (≈ 0.606 µM)
Cc1ccc(-c2cc(CN3CCSCC3)c(C)n2-c2ccc(F)cc2)cc1 | 32 (≈ 84.1 µM) | 0.5 (≈ 1.31 µM)
CO[C@H]1/C=C/O[C@@]2(C)Oc3c(C)c(O)c4c(O)c(c(/C=N/N5CCN(C)CC5)c(O)c4c3C2=O)NC(=O)/C(C)=C\C=C\[C@H](C)[C@H](O)[C@@H](C)[C@@H](O)[C@@H](C)[C@H](OC(C)=O)[C@@H]1C [RIFAMPIN] | 0.8 (≈ 0.972 µM) | > 64
CN[C@@H]1[C@H](O[C@H]2[C@H](O[C@H]3[C@H](O)[C@@H](O)[C@H](N=C(N)N)[C@@H](O)[C@@H]3N=C(N)N)O[C@@H](C)[C@]2(O)C=O)O[C@@H](CO)[C@H](O)[C@H]1O [STREPTOMYCIN] | 0.5 (≈ 0.86 µM) | 0.5 (≈ 0.86 µM)
